The source of these data is ChEMBL document CHEMBL3045498, “Antifeedant and larvicidal activities of Rhein isolated from the flowers of Cassia fistula L” (2011).

Holding throughout (assay type): functional
Assay [1] relates to Helicoverpa armigera. Kind of assay: Larvicidal activity against Helicoverpa armigera fed on compound-treated cotton leaf assessed as mortality after 96 hr relative to control. The essentials:
(§1)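 Larvae were fed 24 h on leaf discs treated with compound at several concentrations, then kept on untreated fresh leaves. Diet was replaced every 24 h, and larval mortality was scored 96 h after treatment.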

Assay [2] deals with Helicoverpa armigera. Kind of assay: Larvicidal activity against Helicoverpa armigera fed on compound-treated cotton leaf assessed as mortality at 1000 ppm after 96 hr relative to control. The essentials: as §1
The subject of assay [3] is Spodoptera litura. Kind of assay: Antifeedant activity against pre-starved fourth-instar larva of Spodoptera litura fed on compound-treated castor leaf assessed as antifeedant index at 500 ppm after 24 hr by leaf disc no choice method.
Assay [4] has as its system Spodoptera litura. Kind of assay: Antifeedant activity against pre-starved fourth-instar larva of Spodoptera litura fed on compound-treated castor leaf assessed as antifeedant index at 250 ppm after 24 hr by leaf disc no choice method.
Assay [5] relates to Helicoverpa armigera. Kind of assay: Larvicidal activity against Helicoverpa armigera fed on compound-treated cotton leaf assessed as mortality at 250 ppm after 96 hr relative to control. The essentials:
as §1

Assay [6] concerns Spodoptera litura. Kind of assay: Larvicidal activity against Spodoptera litura fed on compound-treated castor leaf assessed as mortality at 500 ppm after 96 hr relative to control. The essentials: as §1
Assay [7] concerns Spodoptera litura. Kind of assay: Larvicidal activity against Spodoptera litura fed on compound-treated castor leaf assessed as mortality at 125 ppm after 96 hr relative to control. The essentials:
as §1

Assay [8] has as its system Spodoptera litura. Kind of assay: Antifeedant activity against pre-starved fourth-instar larva of Spodoptera litura fed on compound-treated castor leaf assessed as antifeedant index at 1000 ppm after 24 hr by leaf disc no choice method.
Assay [9] has as its system Helicoverpa armigera. Kind of assay: Larvicidal activity against Helicoverpa armigera fed on compound-treated cotton leaf assessed as mortality at 125 ppm after 96 hr relative to control. The essentials: as §1
The test system of assay [10] is Spodoptera litura. Kind of assay: Larvicidal activity against Spodoptera litura fed on compound-treated castor leaf assessed as mortality at 250 ppm after 96 hr relative to control. The essentials: as §1
The subject of assay [11] is Helicoverpa armigera. Kind of assay: Antifeedant activity against pre-starved fourth-instar larva of Helicoverpa armigera fed on compound-treated cotton leaf assessed as antifeedant index at 125 ppm after 24 hr by leaf disk no choice method.
In assay [12] the test system is Helicoverpa armigera. Kind of assay: Larvicidal activity against Helicoverpa armigera fed on compound-treated cotton leaf assessed as mortality at 500 ppm after 96 hr relative to control. The essentials:
as §1

The test system of assay [13] is Helicoverpa armigera. Kind of assay: Antifeedant activity against pre-starved fourth-instar larva of Helicoverpa armigera fed on compound-treated cotton leaf assessed as antifeedant index at 1000 ppm after 24 hr by leaf disk no choice method.
The subject of assay [14] is Spodoptera litura. Kind of assay: Larvicidal activity against Spodoptera litura fed on compound-treated castor leaf assessed as mortality after 96 hr relative to control. The essentials:
as §1

Assay [15] has as its system Helicoverpa armigera. Kind of assay: Antifeedant activity against pre-starved fourth-instar larva of Helicoverpa armigera fed on compound-treated cotton leaf assessed as antifeedant index at 250 ppm after 24 hr by leaf disk no choice method.
The test system of assay [16] is Spodoptera litura. Kind of assay: Larvicidal activity against Spodoptera litura fed on compound-treated castor leaf assessed as mortality at 1000 ppm after 96 hr relative to control. The essentials:
as §1

In assay [17] the test system is Helicoverpa armigera. Kind of assay: Antifeedant activity against pre-starved fourth-instar larva of Helicoverpa armigera fed on compound-treated cotton leaf assessed as antifeedant index at 500 ppm after 24 hr by leaf disk no choice method.
The subject of assay [18] is Spodoptera litura. Kind of assay: Antifeedant activity against pre-starved fourth instar larva of Spodoptera litura fed on compound-treated castor leaf assessed as antifeedant index at 125 ppm after 24 hr by leaf disc no choice method.

Converted amounts (≈) assume the structure as drawn.

In the case of `C/C=C(\C)C(=O)O[C@H]1C[C@@H](OC(C)=O)[C@@]2(C(=O)OC)CO[C@H]3[C@@H](O)[C@@](C)([C@]45O[C@@]4(C)[C@@H]4C[C@H]5O[C@@H]5OC=C[C@@]54O)[C@H]4[C@]1(CO[C@]4(O)C(=O)OC)[C@@H]32` [AZADIRACHTIN A], the LC50 – broadly, the concentration lethal to half of the exposed cells or organisms – with Helicoverpa armigera [1] came to 186 µg/mL (≈ 258 µM); with Spodoptera litura [14], 128 µg/mL (≈ 177 µM). The mortality at 1000 ppm in the assay with Helicoverpa armigera [2] and in the assay on Spodoptera litura [16] was 100% each time. Moreover, the AFI in the assay on Spodoptera litura [3] turned out to be 78.66%; with Spodoptera litura [4], 70.08%; in the assay on Spodoptera litura [8], 88.02%; with Helicoverpa armigera [11], 53.5%; with Helicoverpa armigera [13], 86.47%; in the assay with Helicoverpa armigera [15] it was 64.13%. For the same compound, the AFI with Helicoverpa armigera [17] is 75.88%; in the assay with Spodoptera litura [18], 60.12%. Moreover, the mortality (in general, the percentage killed) at 250 ppm in the assay with Helicoverpa armigera [5] came out at 61.2%; in the assay with Spodoptera litura [10], 73.8%. The values for the mortality at 500 ppm in the assay on Spodoptera litura [6] and in the assay on Helicoverpa armigera [12] were 100% and 95%, respectively. Besides, the mortality at 125 ppm in the assay on Spodoptera litura [7] amounted to 52.5%; in the assay on Helicoverpa armigera [9], 38.8%.
As to `O=C(O)c1cc(O)c2c(c1)C(=O)c1cccc(O)c1C2=O` [RHEIN], the values for the median lethal concentration (LC50) in the assay on Helicoverpa armigera [1] and with Spodoptera litura [14] were 606 µg/mL (≈ 2130 µM) and 1190 µg/mL (≈ 4200 µM), respectively. Moreover, the results for the mortality at 1000 ppm in the assay on Helicoverpa armigera [2] and with Spodoptera litura [16] were 67.5% and 36.2%, respectively. Moreover, the AFI in the assay on Spodoptera litura [3] is 40.85%; in the assay on Spodoptera litura [4], 33.05%; with Spodoptera litura [8] it was 56.79%; in the assay with Helicoverpa armigera [11] it was 47.82%; in the assay on Helicoverpa armigera [13], 76.13%; in the assay with Helicoverpa armigera [15] it was 55.06%. In addition, the AFI in the assay on Helicoverpa armigera [17] was found to be 59.98%; with Spodoptera litura [18], 27.28%. The figures for the mortality at 250 ppm in the assay with Helicoverpa armigera [5] and with Spodoptera litura [10] were 32.5% and 15%, respectively. The results for the mortality at 500 ppm in the assay with Spodoptera litura [6] and in the assay with Helicoverpa armigera [12] were 21.2% and 50%, respectively. In addition, the mortality at 125 ppm was 0% with Spodoptera litura [7] and 22.5% with Helicoverpa armigera [9].
